# Data as given in ChEMBL document CHEMBL1629663, “Postantibiotic effects of telavancin against 16 gram-positive organisms” (Antimicrob Agents Chemother, 2009).
# Tests used:
# Format in all cases: functional
# Staphylococcus aureus [1] = assay: Antimicrobial activity against vancomycin-susceptible-, methicillin-resistant Staphylococcus aureus 1307 assessed as time required to induce sub-MIC effect at 0.4 times MIC exposed for 2 hrs by plate counting method
# Summary of the method: (§1)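 Sub-MIC effect: cultures not preexposed to drug were diluted and handled as in the PA-SME procedure in Mueller-Hinton broth with final 0.2, 0.3 or 0.4× MIC, plus a drug-free control. Viable plate counts were taken every 2 h until McFarland 1 turbidity. Duration was derived from growth curves. Two experiments were run, each with a new inoculum.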
# Staphylococcus aureus [2] = assay: Antimicrobial activity against vancomycin-resistant-, methicillin-resistant Staphylococcus aureus 510 assessed as time required to induce sub-MIC effect at 0.3 times MIC exposed for 2 hrs by plate counting method; summary of the method: as §1
# Staphylococcus aureus [3] = assay: Antimicrobial activity against vancomycin-intermediate-, methicillin-resistant Staphylococcus aureus 1287 by microdilution method
# Staphylococcus aureus [4] = assay: Antimicrobial activity against vancomycin-intermediate-, methicillin-resistant Staphylococcus aureus 770 assessed as post-antibiotic effect at 10 times MIC pre-exposed to Telavancin for 1 hr by plate counting method
# Summary of the method: (§2)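 Viable plate count method in Mueller-Hinton broth. Direct colony suspension inoculum of about 5 × 10^6 CFU/ml was exposed to 10× MIC for 1 h at 35°C in a shaking water bath, then diluted 1:1,000 to remove drug. Counts were taken before exposure, at 0 h, then every 2 h until McFarland no. 1 turbidity. PAE = T − C, the time to a 1 log10 rise versus an unexposed growth control.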
# Streptococcus pyogenes = assay: Antimicrobial activity against Streptococcus pyogenes HMC 414 assessed as post-antibiotic effect at 10 times MIC pre-exposed to Telavancin for 1 hr by plate counting method
# Summary of the method: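 Organisms were suspended in Mueller-Hinton broth from overnight blood agar colonies at about 5 × 10^6 CFU/ml. Cultures were exposed to telavancin at 10× MIC for 1 h at 35°C in a shaking water bath, then diluted 1:1,000 to remove the drug, with an untreated growth control. Viable counts were taken before exposure, at 0 h, then every 2 h until McFarland no. 1 turbidity. PAE = T − C, the time to a 1 log10 rise. Two experiments.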
# Enterococcus faecalis = assay: Antimicrobial activity against Enterococcus faecalis HMC 571 assessed as time required to induce sub-MIC effect at 0.4 times MIC exposed for 2 hrs by plate counting method
# Summary of the method: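 Unexposed Mueller-Hinton broth cultures (about 5 × 10^6 CFU/ml, 35°C) were handled as in the PA-SME set but without the 10× MIC pre-exposure. They were diluted 1:1,000, then given telavancin at final 0.2, 0.3 or 0.4× MIC, with a drug-free control. Viable counts were taken every 2 h until McFarland no. 1 turbidity. Effect duration comes from log10 CFU/ml-time plots; two separate experiments with new inocula.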
# Staphylococcus aureus [5] = assay: Antimicrobial activity against vancomycin-intermediate-, methicillin-resistant Staphylococcus aureus 1287 assessed as time required to induce sub-MIC effect at 0.4 times MIC […] by plate counting method
# Summary of the method: (§3)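 SME, viable plate count method: no prior drug exposure. About 5 × 10^6 CFU/ml in Mueller-Hinton broth at 35°C received 0.2, 0.3 or 0.4× MIC, alongside a drug-free tube. Counts were taken at the start, then every 2 h until McFarland no. 1 turbidity, as log10 CFU/ml against time. Two separate experiments, each with a new inoculum.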
# Staphylococcus aureus [6] = assay: Antimicrobial activity against vancomycin-intermediate-, methicillin-resistant Staphylococcus aureus 1287 assessed as time required to induce post antibiotic sub-MIC effect at 0.4 times MIC […] by plate counting method
# Summary of the method: (§4)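 PAE was first induced with 10× MIC for 1 h at 35°C (inoculum about 5 × 10^6 CFU/ml, Mueller-Hinton broth) and ended by 1:1,000 dilution. Cultures were then split and given 0.2, 0.3 or 0.4× MIC, with one tube left without drug. Viable counts were taken before exposure, after dilution, then every 2 h until McFarland no. 1 turbidity. Two separate experiments, each with a new inoculum.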
# Staphylococcus aureus [7] = assay: Antimicrobial activity against vancomycin-susceptible-, methicillin-resistant Staphylococcus aureus 1130 assessed as time required to induce sub-MIC effect at 0.3 times MIC exposed for 2 hrs by plate counting method; summary of the method: as §1
# Streptococcus agalactiae [8] = assay: Antimicrobial activity against Streptococcus agalactiae HMC 5 assessed as time required to induce post antibiotic sub-MIC effect at 0.2 times MIC pre-exposed to Telavancin for 2 hrs by plate counting method; settings: in the assay text read “for 1 hr” for “for 2 hrs”
# Summary of the method: (§5)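 Mueller-Hinton broth cultures of about 5 × 10^6 CFU/ml were pre-exposed to telavancin at 10× MIC for 1 h at 35°C, then diluted 1:1,000. Telavancin was re-added to final 0.2, 0.3 or 0.4× MIC, alongside a drug-free tube. Viable counts were taken before exposure, after dilution, then every 2 h until McFarland no. 1 turbidity. Duration comes from log10 CFU/ml-versus-time plots; two separate experiments with fresh inocula.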
# Staphylococcus aureus [9] = assay: Antimicrobial activity against vancomycin-susceptible-, methicillin-resistant Staphylococcus aureus ATCC 33591 assessed as time required to induce sub-MIC effect at 0.3 times MIC exposed for 2 hrs by plate counting method; summary of the method: as §1
# Staphylococcus aureus [10] = assay: Antimicrobial activity against heterogenous vancomycin-intermediate-, methicillin-resistant Staphylococcus aureus 618 assessed as time required to induce post antibiotic sub-MIC effect at 0.2 times MIC pre-exposed to Telavancin […] by plate counting method; summary of the method: as §4
# Staphylococcus aureus [11] = assay: Antimicrobial activity against heterogenous vancomycin-intermediate-, methicillin-resistant Staphylococcus aureus 873 assessed as post-antibiotic effect at 10 times MIC pre-exposed to Telavancin for 1 hr by plate counting method; summary of the method: as §2
# Staphylococcus aureus [12] = assay: Antimicrobial activity against heterogenous vancomycin-intermediate-, methicillin-resistant Staphylococcus aureus 873 assessed as time required to induce post antibiotic sub-MIC effect at 0.2 times MIC pre-exposed to Telavancin […] by plate counting method; summary of the method: as §4
# Streptococcus agalactiae [13] = assay: Antimicrobial activity against Streptococcus agalactiae HMC 5 by microdilution method
# Streptococcus agalactiae [14] = assay: Antimicrobial activity against Streptococcus agalactiae HMC 5 assessed as time required to induce post antibiotic sub-MIC effect at 0.4 times MIC […] by plate counting method; summary of the method: as §5
# Enterococcus faecium [15] = assay: Antimicrobial activity against Enterococcus faecium HMC 588 by microdilution method
# Staphylococcus aureus [16] = assay: Antimicrobial activity against heterogenous vancomycin-intermediate-, methicillin-resistant Staphylococcus aureus 618 by microdilution method
# Staphylococcus aureus [17] = assay: Antimicrobial activity against heterogenous vancomycin-intermediate-, methicillin-resistant Staphylococcus aureus 873 assessed as time required to induce sub-MIC effect at 0.3 times MIC […] by plate counting method; summary of the method: as §3
# Enterococcus faecium [18] = assay: Antimicrobial activity against Enterococcus faecium HMC 588 assessed as time required to induce post antibiotic sub-MIC effect at 0.2 times MIC pre-exposed to Telavancin […] by plate counting method; summary of the method: as §5
# Staphylococcus aureus [19] = assay: Antimicrobial activity against vancomycin-susceptible-, methicillin-resistant Staphylococcus aureus 1130 assessed as time required to induce post antibiotic sub-MIC effect at 0.3 times MIC […] by plate counting method
# Summary of the method: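 After 1 h preexposure to 10× MIC at 35°C and 1:1,000 dilution, cultures were split, and drug was re-added to final 0.2, 0.3 or 0.4× MIC, with a drug-free tube. Viable counts were taken every 2 h until McFarland 1 turbidity. Duration was derived from log10 CFU/ml versus time curves. Two experiments were run, each with a new inoculum.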
smiles,measurement,setting,value
CCCCCCCCCCNCCN[C@@]1(C)C[C@H](O[C@H]2[C@H](Oc3c4cc5cc3Oc3ccc(cc3Cl)[C@@H](O)[C@@H](NC(=O)[C@@H](CC(C)C)NC)C(=O)N[C@@H](CC(N)=O)C(=O)N[C@H]5C(=O)N[C@H]3C(=O)N[C@H](C(=O)N[C@H](C(=O)O)c5cc(O)c(CNCP(=O)(O)O)c(O)c5-c5cc3ccc5O)[C@H](O)c3ccc(c(Cl)c3)O4)O[C@H](CO)[C@@H](O)[C@@H]2O)O[C@@H](C)[C@H]1O [TELAVANCIN],PAE,Staphylococcus aureus [1],6.3 h
same,PAE,Staphylococcus aureus [2],2.3 h
same,MIC,Staphylococcus aureus [3],0.5 µg/mL
same,PAE,Staphylococcus aureus [4],1.6 h
same,PAE,Streptococcus pyogenes,6.1 h
same,PAE,Enterococcus faecalis,9.6 h
same,PAE,Staphylococcus aureus [5],0.8 h
same,PAE,Staphylococcus aureus [6],> 10 h
same,PAE,Staphylococcus aureus [7],2 h
same,PAE,Streptococcus agalactiae [8],0.8 h
same,PAE,Staphylococcus aureus [9],1.4 h
same,PAE,Staphylococcus aureus [10],5.7 h
same,PAE,Staphylococcus aureus [11],1.2 h
same,PAE,Staphylococcus aureus [12],3.6 h
same,MIC,Streptococcus agalactiae [13],0.12 µg/mL
same,PAE,Streptococcus agalactiae [14],> 10.7 h
same,MIC,Enterococcus faecium [15],0.12 µg/mL
same,MIC,Staphylococcus aureus [16],0.12 µg/mL
same,PAE,Staphylococcus aureus [17],0.5 h
same,PAE,Enterococcus faecium [18],1.9 h
same,PAE,Staphylococcus aureus [19],10 h
